Source: PubChem
MT1-MMP act inh = blocks activation of human MT1-MMP; P50281; HT1080 RFP-PRO-GFP cells, GFP/RFP ratio fluorescence, overnight; percent of plate control window, DMSO zero; GFP/RFP ratio change, % at 20 µM; 0.061% of 360,000 active; AID 651647;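 active = GFP/RFP ratio change of at least 30% with cell ATP level not reduced by more than half and red fluorescence within 50% of control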
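Test system: HT1080 RFP-PRO-GFP cells; Benchmarks: DMSO and RFP-L50D-GFP cell wells; Timing: cells overnight before dosing, compound overnight, 37 °C, 5% CO2; Compound: one 20 µM compound dose with 1% DMSO; Read-out: GFP/RFP fluorescence ratio.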
NRP1-CendR mod = modulators of CendR peptide binding to human neuropilin-1 | O14786 | FAM-RPARPAR peptide binding to NRP-1, fluorescence polarization | inhibition, % at 25 µM | 0.85% of 360,000 active;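 active = inhibition or corrected inhibition above about 18%, plus a signal ratio from 0.5 to 1.5, limit read from the data, passing the limit was not always enough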
Target sequence (O14786 whole entry, looked up): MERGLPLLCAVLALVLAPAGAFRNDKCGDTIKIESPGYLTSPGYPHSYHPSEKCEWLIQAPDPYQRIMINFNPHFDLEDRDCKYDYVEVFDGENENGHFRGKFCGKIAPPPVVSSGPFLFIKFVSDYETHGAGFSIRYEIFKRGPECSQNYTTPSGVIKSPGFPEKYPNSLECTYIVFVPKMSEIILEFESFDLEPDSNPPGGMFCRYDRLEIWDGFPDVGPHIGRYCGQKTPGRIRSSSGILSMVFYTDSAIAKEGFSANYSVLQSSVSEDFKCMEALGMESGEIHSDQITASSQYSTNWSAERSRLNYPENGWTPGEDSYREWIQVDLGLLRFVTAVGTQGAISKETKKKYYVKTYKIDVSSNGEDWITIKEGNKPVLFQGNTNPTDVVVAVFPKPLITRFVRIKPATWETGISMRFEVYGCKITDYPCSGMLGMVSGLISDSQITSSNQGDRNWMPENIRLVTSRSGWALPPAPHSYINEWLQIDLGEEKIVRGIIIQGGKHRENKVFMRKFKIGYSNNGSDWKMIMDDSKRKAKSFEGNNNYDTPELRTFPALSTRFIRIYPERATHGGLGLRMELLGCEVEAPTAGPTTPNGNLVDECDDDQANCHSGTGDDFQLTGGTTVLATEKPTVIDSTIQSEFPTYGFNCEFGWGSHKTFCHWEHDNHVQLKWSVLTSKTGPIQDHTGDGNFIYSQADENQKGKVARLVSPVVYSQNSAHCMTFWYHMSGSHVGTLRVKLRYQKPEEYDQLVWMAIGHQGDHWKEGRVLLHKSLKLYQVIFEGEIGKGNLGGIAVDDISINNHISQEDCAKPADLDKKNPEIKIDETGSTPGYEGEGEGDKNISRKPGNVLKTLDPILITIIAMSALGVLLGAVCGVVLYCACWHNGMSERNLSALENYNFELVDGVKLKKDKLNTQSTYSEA
hiPSC survival = increases survival of single human iPS cells; hiPSC single-cell survival, ATPlite luminescence; 100% = ROCK inhibitor wells, 0% = DMSO; survival enhancement, % at 20 µM; 0.044% of 360,000 active; AID 602274; in the data active = survival enhancement above about 18%;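 also: cells exposed to compounds for 16 hours before the ATP read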
SKN-1 block = C. elegans SKN-1 inhibition; C. elegans VP596 Pgst-4::GFP/RFP ratio, acrylamide-induced, 24 h; inhibition, % at 21.8 µM; 0.49% of 360,000 active;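 active = interference check ratio from 0.5 to 1.5 plus GFP to RFP signal ratio inhibition reaching or exceeding a fixed threshold, cut at about 30% in these data, passing the limit was not always enough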
An asterisk follows results filed as active; . = no result given. Sampled rows, rich in hits. Any-hit rate of the full collection: about 1.4%.

SMILES | MT1-MMP act inh | NRP1-CendR mod | hiPSC survival | SKN-1 block
O=C(CCNS(=O)(=O)c1ccc(Br)cc1)NCCc1ccc(Cl)cc1 | 1 | 27* | 1 | 7
C[C@@H]1CN([C@H](C)CO)C(=O)c2cccc(NC(=O)c3ccncc3)c2O[C@@H]1CN(C)Cc1ccc(C(=O)O)cc1 | -1 | -2 | 1 | -3
CC(C)(C)C(=O)COC(=O)c1c2c(nc3ccccc13)CCC2 | -4 | 7 | 8 | 4
COc1ccc2c(=O)c(-c3ccc(OC)c(OC)c3)coc2c1 | -1 | -3 | -2 | -4
Cc1oc(-c2ccc(C(F)(F)F)cc2)nc1CN(Cc1ccccn1)C[C@@H]1CCC(=O)N1 | 5 | 31* | 1 | -10
Cc1ccc(C(=O)N/C(=C\c2cn(C)c3ccccc23)C(=O)NCCCN2CCOCC2)cc1 | 1 | -5 | 0 | -3
Nc1cc(S(=O)(=O)N2CCOCC2)ccc1Oc1ccc(F)cc1 | -1 | 28* | 0 | 10
Cc1cccc(CSc2ccc(-c3ccco3)nn2)c1 | 5 | 11 | -1 | 3
O=C(NCCc1ccccn1)c1ccc(S(=O)(=O)N2CCCCCC2)cc1 | -4 | -11 | -1 | 39*
Clc1ccc(-c2nc3ccc(Cl)cn3c2Cc2ccsc2)cc1 | 0 | -18 | -2 | 29
COc1cc(/C=N/Nc2cc(C)nc(N)n2)ccc1O | 4 | -9 | 0 | 1
CCCCCc1c(C)nc(SCC(=O)O)[nH]c1=O | 2 | -6 | 0 | -18
CCOC(=O)c1c(-c2ccc(-c3ccccc3)cc2)csc1NC(=O)CNCCN(C)C | 5 | 9 | 0 | 52*
COCCn1c(SCC(=O)Nc2ccccc2OC)nc2c([nH]c3ccccc32)c1=O | -7 | 26* | 0 | -22
Cc1nonc1NC(=O)CSc1nc2c(C)cccc2cc1C#N | -117 | -11 | -2 | 5
O=C(N/N=C/c1ccc(Cl)cc1)c1cc2c(s1)-c1ccccc1CC2 | -9 | -1 | 3 | -3
Cc1ccc(O)c(C(=O)c2cnc3c(c2)COc2ccccc2-3)c1 | -18 | 26* | 0 | 4
Cc1ccn2cc(-c3ccc(Br)cc3)nc2c1 | -4 | -13 | -1 | 8
Cc1cc2oc(C(=O)Nc3ccc(S(=O)(=O)Nc4nccs4)cc3)cc(=O)c2cc1Cl | -3 | -52 | -1 | 2
N#CC(=Cc1ccc(O)cc1)C(N)=C(C#N)C#N | -3 | -50 | -1 | 10
CCc1nc(SCC(=O)Nc2nc3c(s2)CCCC3)c2ccccc2n1 | 0 | -8 | 4 | 9
C=CCC1CCCCC1=C(C#N)c1ccccc1 (stereo not drawn) | -1 | -1 | -2 | 46*
CC(SC(=S)N1CCCC1)C(=O)O (stereo not drawn) | 5 | 36* | -1 | -1
O=C(CCn1c(=O)c2cccn2c2cccnc21)NCc1cccc(Cl)c1 | -1 | 27* | -1 | 11
Cc1ccc(-n2c(-c3ccco3)nc3c(cnn3-c3ccc(C)cc3)c2=O)cc1 | 1 | 35* | 0 | -7
SMILES | MT1-MMP act inh | NRP1-CendR mod | hiPSC survival | SKN-1 block
COc1ccc([C@H](OC)[C@@]2(Cc3ccc(O)cc3)N=C(N)N(C)C2=O)cc1 | 3 | 21* | 5 | 13
CCN(CC)C(=O)C1CCCN(C(=O)Nc2ccc3nsnc3c2)C1 (stereo not drawn) | -4 | 34* | 10 | -3
COC(=O)c1cccc(CC2(C)C(=O)Nc3ccc(OC(F)(F)F)cc32)c1 (stereo not drawn) | 4 | -6 | -3 | 37*
Cn1ccnc1SCC(=O)Nc1ccc(Cl)cn1 | -2 | 18* | -4 | 4
COc1cccc(C(c2sc3ncnn3c2O)N2CC(C)OC(C)C2)c1 (stereo not drawn) | -2 | 5 | -2 | 35*
O=[N+]([O-])c1ccc(-c2nc3ccc([N+](=O)[O-])cc3[nH]2)cc1 | 2 | 36* | 4 | 4
CNC(=O)C[C@@H]1CC[C@@H]2[C@H](COC[C@H](O)CN2S(=O)(=O)c2ccccc2Cl)O1 | 0 | 32* | . | 1
CCc1nnc(SCC(=O)N2CCCc3ccccc32)nc1CC | 0 | -8 | 2 | -12
CSC1=C(C#N)C(c2ccc(Cl)cc2)C2=C(CC(C)(C)CC2=O)N1 (stereo not drawn) | -14 | 9 | 0 | 35*
COC(=O)c1ccc(NC(=O)COc2ccc(S(=O)(=O)N3CCCCC3)cc2)cc1 | -3 | 4 | -1 | 0
CC(C)OC(=O)c1nnn(-c2nonc2N)c1CN1CCc2ccccc2C1 | -11 | -3 | 0 | 13
COCC(=O)Nc1sc2c(c1C(=O)OC)CCCC2 | -69 | -5 | -2 | 34*
CCN(CC)C(=O)c1[nH]cnc1C(=O)Nc1cccc(C)c1 | 2 | 27* | -3 | 18
Cc1ccc(S(=O)(=O)N2CCC(C(=O)NNC(=O)c3ccccc3O)CC2)cc1 | 4 | -2 | 0 | 20
CCCCOc1ccc(C(=O)N/C(=C/C=C/c2ccccc2)C(=O)NCCCO)cc1 | 1 | 22* | 0 | -1
CC(C)Cn1cnc2c(SCc3ccccc3F)nc(N)nc21 | 10 | 26* | -2 | 8
C/C(=N\NC(=O)c1ccncc1)c1cc2ccccc2oc1=O | -2 | -8 | -4 | -3
O=C(CC1C(=O)NCCN1Cc1ccc(F)c(F)c1)NCCn1cccn1 (stereo not drawn) | -2 | 28* | -1 | 7
Cc1ccc(SCCNC(=O)CN2C(=O)c3ccccc3S2(=O)=O)cc1 | 3 | 9 | -2 | 37*
O=C(CSc1nc2sc3c(c2c(=O)n1-c1ccccc1)CCCC3)N/N=C/c1ccc(C(=O)O)cc1 | 1 | -33 | 0 | 7
O=C(CN1C(=O)c2ccccc2S1(=O)=O)NCCSc1ccccc1 | 3 | 8 | -3 | 11
Fc1ccc(-c2csc(Nc3ccccn3)n2)cc1 | 0 | 5 | 0 | 75*
